Source: ChEMBL document CHEMBL1139420, “Antibacterial profile against drug-resistant Staphylococcus epidermidis clinical strain and structure-activity relationship studies of 1H-pyrazolo[3,4-b]pyridine and thieno[2,3-b]pyridine derivatives” (Bioorg Med Chem, 2008)
The source made the active and inactive calls. The rule behind the calls is not given here.

Legend:
Klebsiella pneumoniae = test: Antibacterial activity against drug-resistant Klebsiella pneumoniae clinical isolate assessed as inhibition zone diameter after 24 hrs by antibacterial susceptibility test; type: functional, organism-based
Enterococcus faecalis = test: Antibacterial activity against drug-resistant Enterococcus faecalis clinical isolate assessed as inhibition zone diameter after 24 hrs by antibacterial susceptibility test; type: functional, organism-based
Proteus mirabilis = test: Antibacterial activity against drug-resistant Proteus mirabilis clinical isolate assessed as inhibition zone diameter after 24 hrs by antibacterial susceptibility test; type: functional, organism-based
Pseudomonas aeruginosa = test: Antibacterial activity against drug-resistant Pseudomonas aeruginosa clinical isolate assessed as inhibition zone diameter after 24 hrs by antibacterial susceptibility test; type: functional, organism-based
Serratia marcescens = test: Antibacterial activity against drug-resistant Serratia marcescens clinical isolate assessed as inhibition zone diameter after 24 hrs by antibacterial susceptibility test; type: functional, organism-based
[1] = test system: Acinetobacter calcoaceticus; test: Antibacterial activity against drug-resistant Acinetobacter calcoaceticus clinical isolate assessed as inhibition zone diameter after 24 hrs by antibacterial susceptibility test; type: functional, organism-based
[2] = test system: Staphylococcus epidermidis; test: Antibacterial activity against drug-resistant Staphylococcus epidermidis clinical isolate assessed as inhibition zone diameter after 24 hrs by antibacterial susceptibility test; type: functional
[3] = Cytotoxicity against human PBMC assessed as cell viability at 700 uM after 3 to 5 days by XTT method; type: cell-based; details: PBMC (peripheral blood mononuclear cells), read-out: Activity
In short: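 Human PBMCs from healthy donors isolated by density gradient from buffy coats, kept in RPMI 1640 with 10% heat-inactivated FBS, penicillin, streptomycin, 2 mM glutamine, 10 mM Hepes; stimulated 2–3 days with 5 µg/mL PHA, then kept with 5 U/mL IL-2. Compound at 700 µM, 5% CO2, 37 °C; XTT added, OD 450 nm after 2 h; duplicate, at least three times.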

Enterobacter cloacae = test: Antibacterial activity against drug-resistant Enterobacter cloacae clinical isolate assessed as inhibition zone diameter after 24 hrs by antibacterial susceptibility test; type: functional, organism-based
Escherichia coli = test: Antibacterial activity against drug-resistant Escherichia coli clinical isolate assessed as inhibition zone diameter after 24 hrs by antibacterial susceptibility test; type: functional, organism-based

| SMILES | Activity (Klebsiella pneumoniae) | Activity (Enterococcus faecalis) | Activity (Proteus mirabilis) | Activity (Pseudomonas aeruginosa) | Activity (Serratia marcescens) | Activity [1] | inhibition zone (IZ) [2] [mm] | viability at 700 µM [3] [%] | Activity (Enterobacter cloacae) | Activity (Escherichia coli) |
| --- | --- | --- | --- | --- | --- | --- | --- | --- | --- | --- |
| Cc1ccc(Nc2c(C(=O)O)cnc3sccc23)cc1 | inactive | inactive | inactive | inactive | inactive | inactive | 0 | 100 | inactive | inactive |
| Cc1cccc(Nc2c(C(=O)O)cnc3sccc23)c1 | inactive | inactive | inactive | inactive | inactive | inactive | 0 | 100 | inactive | inactive |
| CN[C@H](CC(C)C)C(=O)N[C@H]1C(=O)N[C@@H](CC(N)=O)C(=O)N[C@H]2C(=O)N[C@H]3C(=O)N[C@H](C(=O)N[C@H](C(=O)O)c4cc(O)cc(O)c4-c4cc3ccc4O)[C@H](O)c3ccc(c(Cl)c3)Oc3cc2cc(c3O[C@@H]2O[C@H](CO)[C@@H](O)[C@H](O)[C@H]2O[C@H]2C[C@](C)(N)[C@H](O)[C@H](C)O2)Oc2ccc(cc2Cl)[C@H]1O [VANCOMYCIN] | – | – | – | – | – | – | 15 | – | – | – |
| Cc1ccc(Nc2c(C(=O)O)cnc3c2cnn3-c2ccccc2)cc1 | inactive | inactive | inactive | inactive | inactive | inactive | 0 | 100 | inactive | inactive |
| O=C(O)c1cnc2sccc2c1Nc1cccc([N+](=O)[O-])c1 | inactive | inactive | inactive | inactive | inactive | inactive | 0 | 100 | inactive | inactive |
| O=C(O)c1cnc2c(cnn2-c2ccccc2)c1Nc1ccccc1 | inactive | inactive | inactive | inactive | inactive | inactive | 0 | 91 | inactive | inactive |
| O=C(O)c1cnc2sccc2c1Nc1cccc(Br)c1 | inactive | inactive | inactive | inactive | inactive | inactive | 0 | 100 | inactive | inactive |
| O=C(O)c1cnc2c(cnn2-c2ccccc2)c1Nc1ccc(Br)cc1 | inactive | inactive | inactive | inactive | inactive | inactive | 10 | 92 | inactive | inactive |
| COc1ccc(Nc2c(C(=O)O)cnc3sccc23)cc1 | inactive | inactive | inactive | inactive | inactive | inactive | 0 | 100 | inactive | inactive |
| O=C(O)c1cnc2c(cnn2-c2ccccc2)c1Nc1cccc([N+](=O)[O-])c1 | inactive | inactive | inactive | inactive | inactive | inactive | 12 | 100 | inactive | inactive |
| O=C(O)c1cnc2sccc2c1Nc1ccc(F)cc1 | inactive | inactive | inactive | inactive | inactive | inactive | 0 | 100 | inactive | inactive |
| COc1ccc(Nc2c(C(=O)O)cnc3c2cnn3-c2ccccc2)cc1 | inactive | inactive | inactive | inactive | inactive | inactive | 0 | 100 | inactive | inactive |
| O=C(O)c1cnc2sccc2c1Nc1cccc(Cl)c1 | inactive | inactive | inactive | inactive | inactive | inactive | 0 | 100 | inactive | inactive |
| COc1cccc(Nc2c(C(=O)O)cnc3sccc23)c1 | inactive | inactive | inactive | inactive | inactive | inactive | 0 | 100 | inactive | inactive |
| O=C(O)c1cnc2sccc2c1Nc1ccccc1 | inactive | inactive | inactive | inactive | inactive | inactive | 0 | 100 | inactive | inactive |
| O=C(O)c1cnc2sccc2c1Nc1ccc([N+](=O)[O-])cc1 | inactive | inactive | inactive | inactive | inactive | inactive | 0 | 100 | inactive | inactive |
| O=C(O)c1cnc2sccc2c1Nc1ccc(Cl)cc1 | inactive | inactive | inactive | inactive | inactive | inactive | 0 | 100 | inactive | inactive |
| O=C(O)c1cnc2sccc2c1Nc1cccc(F)c1 | inactive | inactive | inactive | inactive | inactive | inactive | 0 | 100 | inactive | inactive |
| O=C(O)c1cnc2sccc2c1Nc1ccc(Br)cc1 | inactive | inactive | inactive | inactive | inactive | inactive | 0 | 100 | inactive | inactive |
